A short description of data set [1]: Second order rate constant was determined in the inactivation of HPK. The procedure, abridged:
(§1)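 Trypsin or human plasma kallikrein (10^-6 to 10^-9 M final) was inactivated at 25 °C by ester in water (10^-3 to 10^-6 M final) in 50 mM Pipes, pH 7.0, with 200 mM NaCl. Activity decayed first-order. Individual constants k_2 (min⁻¹) and K_m (M) were resolved for each enzyme.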

Data set [2] can be described thus: Second order rate constant was determined in the inactivation of trypsin. The procedure, abridged: as §1
The next data set relates to Plasminogen. Put plainly: Compound was evaluated for the reactivity in the inactivation of trypsin like enzyme plasmin. Put shortly: (§2)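 Each enzyme (10^-6 to 10^-9 M final) was incubated at 25 °C with inhibitor dissolved in water (10^-3 to 10^-6 M final) in 50 mM Pipes, pH 7.0, with 200 mM NaCl. Loss of activity was treated as first-order to give k_app. Reactivity was k_app divided by inhibitor concentration.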

Data set [3] has as its target Urokinase-type plasminogen activator (Homo sapiens) (UniProt P00749). In words: Compound was evaluated for the reactivity in the inactivation of trypsin like Urokinase-type plasminogen activator. The procedure, abridged: as §2
The nature of data set [4]: Compound was evaluated for the reactivity in the inactivation of trypsin like enzyme. Put shortly: as §2
The target in another data set is Acrosin (Sus scrofa) (UniProt P08001). Put plainly: Compound was evaluated for the reactivity in the inactivation of trypsin like boar acrosin.
The target in data set [5] is Plasma kallikrein (Homo sapiens) (UniProt P03952). Put plainly: Compound was evaluated for the reactivity in the inactivation of trypsin like enzyme Human plasma Kallikrein.

Data on eight molecules can be found in ChEMBL document CHEMBL1121848, “Inactivation of trypsin-like proteases by depsipeptides of p-guanidinobenzoic acid” (J Med Chem, 1981).

Chain of Acrosin (Sus scrofa) (P08001 whole entry, looked up): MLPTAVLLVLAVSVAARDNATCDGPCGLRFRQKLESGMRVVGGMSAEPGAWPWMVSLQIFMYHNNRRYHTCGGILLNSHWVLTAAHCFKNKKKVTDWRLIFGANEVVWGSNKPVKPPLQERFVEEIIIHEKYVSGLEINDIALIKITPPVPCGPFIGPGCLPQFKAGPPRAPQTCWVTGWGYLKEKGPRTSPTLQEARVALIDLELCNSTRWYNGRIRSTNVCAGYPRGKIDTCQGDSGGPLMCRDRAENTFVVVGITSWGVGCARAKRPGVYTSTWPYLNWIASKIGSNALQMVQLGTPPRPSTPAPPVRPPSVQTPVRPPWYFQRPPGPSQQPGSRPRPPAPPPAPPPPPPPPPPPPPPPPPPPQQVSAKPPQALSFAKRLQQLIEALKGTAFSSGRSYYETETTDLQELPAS
Chain of Plasma kallikrein (Homo sapiens) (P03952 whole entry, looked up): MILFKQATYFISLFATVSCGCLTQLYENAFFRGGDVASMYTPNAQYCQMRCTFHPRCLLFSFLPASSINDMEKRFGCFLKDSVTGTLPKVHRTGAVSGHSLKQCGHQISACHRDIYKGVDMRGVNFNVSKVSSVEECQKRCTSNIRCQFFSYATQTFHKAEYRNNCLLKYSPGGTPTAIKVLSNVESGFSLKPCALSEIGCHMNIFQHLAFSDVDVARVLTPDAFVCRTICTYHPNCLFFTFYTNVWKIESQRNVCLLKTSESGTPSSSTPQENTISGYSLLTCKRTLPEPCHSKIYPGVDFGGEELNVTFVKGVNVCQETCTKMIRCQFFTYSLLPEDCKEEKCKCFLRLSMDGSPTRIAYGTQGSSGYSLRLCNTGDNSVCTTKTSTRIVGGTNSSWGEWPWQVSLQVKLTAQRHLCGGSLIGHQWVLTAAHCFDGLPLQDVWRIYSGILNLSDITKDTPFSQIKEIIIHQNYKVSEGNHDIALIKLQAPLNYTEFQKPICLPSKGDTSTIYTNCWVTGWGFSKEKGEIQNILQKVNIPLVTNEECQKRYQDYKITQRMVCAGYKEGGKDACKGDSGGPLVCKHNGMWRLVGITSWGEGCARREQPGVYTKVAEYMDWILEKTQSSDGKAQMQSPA

For `CC(=O)O.N=C(N)Nc1ccc(C(=O)OCC(=O)NC(Cc2ccccc2)C(N)=O)cc1` (centres undefined), the k2 was found to be 0.74 min⁻¹ in data set [1] and 3.24 min⁻¹ in data set [2]. The Reactivity with Plasminogen stood at 753; in data set [3], 21; in data set [4], 46000; on Acrosin (Sus scrofa) it was 207000; in data set [5], 8600.

On to `CC(=O)O.N=C(N)Nc1ccc(C(=O)OCC(=O)N[C@@H](Cc2ccccc2)C(=O)N2CCC[C@H]2C(N)=O)cc1`, for which the figures for the k2 in data set [1] and in data set [2] were 0.83 min⁻¹ and 1.27 min⁻¹, respectively. For the same molecule, the figures for the Reactivity in data set [4] and in data set [5] were 32000 and 2600, respectively.

Take `CC(=O)O.C[C@H](NC(=O)COC(=O)c1ccc(NC(=N)N)cc1)C(=O)N[C@@H](Cc1ccccc1)C(N)=O`: the figures for the k2 in data set [1] and in data set [2] were 0.84 min⁻¹ and 0.748 min⁻¹, respectively. In addition, the Reactivity was 13400 in data set [4] and 1400 in data set [5].

Consider `CC(=O)O.N=C(N)Nc1ccc(C(=O)OCC(N)=O)cc1`, for which the k2 is 1.25 min⁻¹ in data set [1] and 0.523 min⁻¹ in data set [2]. The Reactivity in the data set with Plasminogen came out at 644; in data set [3] it was 300; in data set [4], 17000; at Acrosin (Sus scrofa) it was 117000; in data set [5], 2800.

In the case of `CC(=O)O.CCOC(=O)c1ccc(NC(=N)N)cc1`, the k2 in data set [2] turned out to be 1.89 min⁻¹. Besides, the Reactivity was 11 in data set [3], 259 in data set [4], 200000 at Acrosin (Sus scrofa) and 26 in data set [5].

As for `CC(=O)O.CC(C)C(NC(=O)COC(=O)c1ccc(NC(=N)N)cc1)C(N)=O` (centres undefined), the results for the k2 in data set [1] and in data set [2] were 0.87 min⁻¹ and 0.74 min⁻¹, respectively. Further, the Reactivity with Plasminogen came out at 441; in data set [3], 5; in data set [4] it was 11200; on Acrosin (Sus scrofa) it was 114000; in data set [5] it was 2000.

`CC(=O)O.CC(OC(=O)c1ccc(NC(=N)N)cc1)C(=O)NC(Cc1ccccc1)C(N)=O` (centres undefined): the k2 in data set [1] came to 0.1 min⁻¹; in data set [2], 3.7 min⁻¹. Further, the Reactivity is 743 in the data set on Plasminogen, 32 in data set [3], 14200 in data set [4] and 3000 in data set [5].

With `CC(=O)O.N=C(N)Nc1ccc(C(=O)OCC(=O)NCC(=O)NCC(N)=O)cc1`, the k2 in data set [1] is 0.344 min⁻¹; in data set [2], 0.832 min⁻¹. For the same molecule, the figures for the Reactivity in data set [4] and in data set [5] were 10200 and 2000, respectively.
